Data published in ChEMBL document CHEMBL1135218, “Structure-based design, synthesis, and biological evaluation of irreversible human rhinovirus 3C protease inhibitors. Part 7: structure-activity studies of bicyclic 2-pyridone-containing peptidomimetics” (Bioorg Med Chem Lett, 2002).

Tests used:
[1] = biological target: T1, Human rhinovirus A protease (Human rhinovirus sp.) (UniProt Q4U254); assay: The compound was tested for the inhibitory activity against human rhinovirus-14 3C Protease
T1 sequence (whole entry): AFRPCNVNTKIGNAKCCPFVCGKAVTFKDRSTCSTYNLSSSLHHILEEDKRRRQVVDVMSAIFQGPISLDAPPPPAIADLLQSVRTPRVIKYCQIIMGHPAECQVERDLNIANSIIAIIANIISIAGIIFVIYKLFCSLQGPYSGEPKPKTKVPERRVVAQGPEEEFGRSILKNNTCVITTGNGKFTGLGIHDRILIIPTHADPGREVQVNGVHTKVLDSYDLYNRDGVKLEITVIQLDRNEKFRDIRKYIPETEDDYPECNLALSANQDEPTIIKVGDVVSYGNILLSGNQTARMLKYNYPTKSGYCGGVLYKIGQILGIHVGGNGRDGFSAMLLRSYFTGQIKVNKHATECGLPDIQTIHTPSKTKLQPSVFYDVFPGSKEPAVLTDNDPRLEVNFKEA
Outline: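 HRV-14 3C protease was exposed to the irreversible inhibitor. Inactivation was expressed as the second-order rate constant kobs/[I] in M-1 s-1.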

HeLa [2] = assay: Compound was tested for the antirhinoviral activity against human rhinovirus (HRV-14) infected H1HeLa cells; assay type: functional, cell-based
HeLa [3] = assay: Cytotoxic concentration against uninfected H1HeLa cell line; assay type: functional; conditions: Homo sapiens
HeLa [4] = assay: (§1) Tested for antirhinoviral activity of compound against HRV 87 infected H1HeLa cells; Cytotoxicity at > 10 uM; assay type: functional, cell-based; conditions: Homo sapiens
HeLa [5] = assay: (§2) Tested for antirhinoviral activity of compound against HRV 25 infected H1HeLa cells; Cytotoxicity at > 10 uM; assay type: functional, cell-based; conditions: Homo sapiens
HeLa [6] = assay: (§3) Tested for antirhinoviral activity of compound against HRV 2 infected H1HeLa cells; Cytotoxicity at > 10 uM; assay type: functional, cell-based; conditions: Homo sapiens
HeLa [7] = assay: (§4) Tested for antirhinoviral activity of compound against HRV 14 infected H1HeLa cells; Cytotoxicity at > 10 uM; assay type: functional; conditions: Homo sapiens
HeLa [8] = assay: (§5) Tested for antirhinoviral activity of compound against HRV 10 infected H1HeLa cells; Cytotoxicity at > 10 uM; assay type: functional; conditions: Homo sapiens
HeLa [9] = assay: (§6) Tested for antirhinoviral activity of compound against HRV 16 infected H1HeLa cells; Cytotoxicity at > 10 uM; assay type: functional, cell-based; conditions: Homo sapiens
HeLa [10] = assay: (§7) Tested for antirhinoviral activity of compound against HRV 39 infected H1HeLa cells; Cytotoxicity at > 10 uM; assay type: functional, cell-based; conditions: Homo sapiens
HeLa [11] = assay: as §1; assay type: functional; conditions: Homo sapiens
HeLa [12] = assay: as §5; assay type: functional, cell-based; conditions: Homo sapiens
HeLa [13] = assay: as §7; assay type: functional; conditions: Homo sapiens
HeLa [14] = assay: as §2; assay type: functional; conditions: Homo sapiens
HeLa [15] = assay: Tested for antirhinoviral activity of compound against HRV 9 infected H1HeLa cells; Cytotoxicity at > 10 uM; assay type: functional; conditions: Homo sapiens
HeLa [16] = assay: as §3; assay type: functional; conditions: Homo sapiens
HeLa [17] = assay: Tested for antirhinoviral activity of compound against HRV 9 infected H1HeLa cells; assay type: functional, cell-based; conditions: Homo sapiens
HeLa [18] = assay: as §6; assay type: functional; conditions: Homo sapiens
HeLa [19] = assay: (§8) Tested for antirhinoviral activity of compound against HRV 3 infected H1HeLa cells; Cytotoxicity at > 10 uM; assay type: functional; conditions: Homo sapiens
HeLa [20] = assay: as §8; assay type: functional, cell-based; conditions: Homo sapiens
HeLa [21] = assay: as §4; assay type: functional, cell-based; conditions: Homo sapiens

In the case of `CCOC(=O)/C=C/[C@H](CCC(N)=O)NC(=O)[C@@H]1CS[C@H]2CC[C@H](NC(=O)OCc3ccccc3)C(=O)N21`, the K obs / 1 [1] is reported as 26 M⁻¹ s⁻¹, the EC50 (HeLa [2]) is reported as over 10000 nM and the CC50 (HeLa [3]) is reported as over 10000 nM.

In the case of `CCOC(=O)/C=C/[C@H](CCC(N)=O)NC(=O)[C@@H]1CCc2ccc(NC(=O)OCc3ccccc3)c(=O)n21`, the K obs / 1 [1] is reported as 4540 M⁻¹ s⁻¹, the EC50 (HeLa [2]) is reported as 9000 nM and the CC50 (HeLa [3]) is reported as over 100000 nM.

`CCOC(=O)/C=C/[C@H](CCC(N)=O)NC(=O)Cn1cccc(NC(=O)OCc2ccccc2)c1=O` showed a K obs / 1 [1] of 348 M⁻¹ s⁻¹, an EC50 (HeLa [2]) of over 10000 nM and a CC50 (HeLa [3]) of over 10000 nM.

`CCOC(=O)/C=C/[C@H](CCC(N)=O)NC(=O)[C@H](Cc1ccccc1)n1cccc(NC(=O)OCc2ccccc2)c1=O` gave a K obs / 1 [1] of 114000 M⁻¹ s⁻¹, an EC50 (HeLa [2]) of 33 nM and a CC50 (HeLa [3]) of 50000 nM.

Work on `CCOC(=O)/C=C/[C@H](C[C@@H]1CCNC1=O)NC(=O)[C@@H]1CCc2ccc(NC(=O)c3cc(C)on3)c(=O)n21` yielded an EC50 (HeLa [4]) of 58 nM, an EC50 (HeLa [5]) of 162 nM and an EC50 (HeLa [6]) of 37 nM. The EC90 (HeLa [7]) was 298 nM, the EC90 (HeLa [8]) was 175 nM and the EC50 (HeLa [9]) was 72 nM. It also gave a K obs / 1 [1] of 177000 M⁻¹ s⁻¹, an EC50 (HeLa [2]) of 162 nM and an EC50 (HeLa [10]) of 16 nM. It also gave an EC90 (HeLa [11]) of 110 nM, an EC50 (HeLa [12]) of 41 nM and an EC90 (HeLa [13]) of 152 nM. It also gave an EC90 (HeLa [14]) of 616 nM, an EC90 (HeLa [15]) of 257 nM and an EC90 (HeLa [16]) of 119 nM. The EC50 (HeLa [17]) was 121 nM, the CC50 (HeLa [3]) was over 10000 nM and the EC90 (HeLa [18]) was 303 nM. For the same compound, the EC90 (HeLa [19]) was 133 nM, the EC50 (HeLa [20]) was 43 nM and the EC50 (HeLa [21]) was 162 nM.
